From ChEMBL document CHEMBL5303300, “EUbOPEN Chemogenomics Library - Multiplex” (2023)
“And” between values parts separate entries of the source, which are not always exact repeats. Equal values may be shown once.

Columns and labels:
Assay type in all cases: toxicity, cell-based
[1] = system: HEK-293T; assay: Multiplex assay against HEK293T; details: human, number of replicates 2
Method in brief: (§1)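 Values for tubulin, mitochondrial-mass and membrane-permeability phenotypes are per cents of cells with healthy nuclei. These cells were identified by CellPathfinder machine-learning gating of live cells that had been stained at seeding with Hoechst33342, BioTracker Green Microtubule Cytoskeleton Dye, MitoTracker Red and Annexin V Alexa Fluor 680 and imaged on a CQ1 microscope at 37°C and 5% CO2 after compound addition. The gating first set Hoechst high-intensity objects apart from normal cells, then split normal cells into healthy, pyknosed or fragmented nuclei, and pyknosed cells into mitotic or apoptotic.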

[2] = system: Fibroblast; assay: Multiplex assay against human fibroblast; details: number of replicates 2; method in brief: as §1
[3] = system: U2OS; assay: Multiplex assay against U2OS; details: human, number of replicates 2; method in brief: as §1
[4] = 12 h, 1 µM, compound concentration 1 uM
[5] = 12 h, 10 µM, compound concentration 10 uM
[6] = 24 h, 1 µM, compound concentration 1 uM
[7] = 24 h, 10 µM, compound concentration 10 uM
[8] = 48 h, 1 µM, compound concentration 1 uM
[9] = 48 h, 10 µM, compound concentration 10 uM

## NCC1CCC(CNc2nc(NCc3ccccc3OC(F)(F)F)ncc2[N+](=O)[O-])CC1 (stereo unspecified)
[1]; [4]
  Population Apoptotic (%): 50% and 53%
  Population Fragmented Nuclei (%): 3% and 4%
  Population Healthy Nuclei (%): 86% and 81%
  Population Hoechst High Intensity Objects (%): 9% and 10%
  Population Membrane Permeable-Phenotype (%): 5% and 1%
  Population Mitochondria Different-Phenotype (%): 23% and 25%
  Population Mitotic Cells (%): 50% and 46%
  Population Normal (%): 90% and 89%
  Population Pyknosed Nuclei (%): 9% and 14%
  Population Tubulin-Different-Phenotype (%): 86% and 81%
  Total Cell Count: 881 and 733
[1]; [5]
  Population Apoptotic (%): 73% and 77%
  Population Fragmented Nuclei (%): 6% and 2%
  Population Healthy Nuclei (%): 79% and 81%
  Population Hoechst High Intensity Objects (%): 8% and 9%
  Population Membrane Permeable-Phenotype (%): 1%
  Population Mitochondria Different-Phenotype (%): 82%
  Population Mitotic Cells (%): 26% and 22%
  Population Normal (%): 91% and 90%
  Population Pyknosed Nuclei (%): 13% and 16%
  Population Tubulin-Different-Phenotype (%): 93% and 91%
  Total Cell Count: 345 and 365
[1]; [6]
  Population Apoptotic (%): 40% and 60%
  Population Fragmented Nuclei (%): 6% and 5%
  Population Healthy Nuclei (%): 85%
  Population Hoechst High Intensity Objects (%): 8% and 9%
  Population Membrane Permeable-Phenotype (%): 4% and 2%
  Population Mitochondria Different-Phenotype (%): 9% and 10%
  Population Mitotic Cells (%): 59% and 40%
  Population Normal (%): 91% and 90%
  Population Pyknosed Nuclei (%): 7% and 9%
  Population Tubulin-Different-Phenotype (%): 70% and 65%
  Total Cell Count: 1307 and 1039
[1]; [7]
  Population Apoptotic (%): 67% and 68%
  Population Fragmented Nuclei (%): 4% and 2%
  Population Healthy Nuclei (%): 79% and 81%
  Population Hoechst High Intensity Objects (%): 9% and 7%
  Population Membrane Permeable-Phenotype (%): 0% and 2%
  Population Mitochondria Different-Phenotype (%): 81% and 78%
  Population Mitotic Cells (%): 32% and 31%
  Population Normal (%): 90% and 92%
  Population Pyknosed Nuclei (%): 15%
  Population Tubulin-Different-Phenotype (%): 94% and 95%
  Total Cell Count: 375 and 418
[1]; [8]
  Population Apoptotic (%): 12% and 31%
  Population Fragmented Nuclei (%): 17% and 10%
  Population Healthy Nuclei (%): 80% and 86%
  Population Hoechst High Intensity Objects (%): 11% and 12%
  Population Membrane Permeable-Phenotype (%): 5% and 3%
  Population Mitochondria Different-Phenotype (%): 0% and 1%
  Population Mitotic Cells (%): 87% and 68%
  Population Normal (%): 88% and 87%
  Population Pyknosed Nuclei (%): 2% and 3%
  Population Tubulin-Different-Phenotype (%): 42% and 39%
  Total Cell Count: 2914 and 2116
[1]; [9]
  Population Apoptotic (%): 67% and 62%
  Population Fragmented Nuclei (%): 6% and 5%
  Population Healthy Nuclei (%): 80%
  Population Hoechst High Intensity Objects (%): 7% and 9%
  Population Membrane Permeable-Phenotype (%): 4% and 3%
  Population Mitochondria Different-Phenotype (%): 70% and 57%
  Population Mitotic Cells (%): 32% and 37%
  Population Normal (%): 92% and 90%
  Population Pyknosed Nuclei (%): 13%
  Population Tubulin-Different-Phenotype (%): 93% and 94%
  Total Cell Count: 433 and 530
[2]; [4]
  Population Apoptotic (%): 46% and 42%
  Population Fragmented Nuclei (%): 9%
  Population Healthy Nuclei (%): 68% and 62%
  Population Hoechst High Intensity Objects (%): 0%
  Population Membrane Permeable-Phenotype (%): 7% and 9%
  Population Mitochondria Different-Phenotype (%): 1% and 2%
  Population Mitotic Cells (%): 53% and 57%
  Population Normal (%): 100% and 99%
  Population Pyknosed Nuclei (%): 21% and 27%
  Population Tubulin-Different-Phenotype (%): 60% and 45%
  Total Cell Count: 205 and 224
[2]; [5]
  Population Apoptotic (%): 34% and 27%
  Population Fragmented Nuclei (%): 14% and 23%
  Population Healthy Nuclei (%): 54% and 60%
  Population Hoechst High Intensity Objects (%): 0%
  Population Membrane Permeable-Phenotype (%): 6% and 9%
  Population Mitochondria Different-Phenotype (%): 28% and 18%
  Population Mitotic Cells (%): 65% and 72%
  Population Normal (%): 100%
  Population Pyknosed Nuclei (%): 31% and 16%
  Population Tubulin-Different-Phenotype (%): 84% and 87%
  Total Cell Count: 135 and 286
[2]; [6]
  Population Apoptotic (%): 64% and 60%
  Population Fragmented Nuclei (%): 10% and 15%
  Population Healthy Nuclei (%): 67% and 62%
  Population Hoechst High Intensity Objects (%): 0% and 1%
  Population Membrane Permeable-Phenotype (%): 0% and 1%
  Population Mitochondria Different-Phenotype (%): 8%
  Population Mitotic Cells (%): 35% and 40%
  Population Normal (%): 100% and 98%
  Population Pyknosed Nuclei (%): 22% and 21%
  Population Tubulin-Different-Phenotype (%): 50% and 37%
  Total Cell Count: 202 and 217
[2]; [7]
  Population Apoptotic (%): 81% and 62%
  Population Fragmented Nuclei (%): 21% and 22%
  Population Healthy Nuclei (%): 58% and 67%
  Population Hoechst High Intensity Objects (%): 0%
  Population Membrane Permeable-Phenotype (%): 5% and 3%
  Population Mitochondria Different-Phenotype (%): 54% and 59%
  Population Mitotic Cells (%): 18% and 37%
  Population Normal (%): 100%
  Population Pyknosed Nuclei (%): 20% and 9%
  Population Tubulin-Different-Phenotype (%): 93%
  Total Cell Count: 132 and 274
[2]; [8]
  Population Apoptotic (%): 70% and 72%
  Population Fragmented Nuclei (%): 10% and 13%
  Population Healthy Nuclei (%): 72% and 65%
  Population Hoechst High Intensity Objects (%): 0%
  Population Membrane Permeable-Phenotype (%): 4% and 3%
  Population Mitochondria Different-Phenotype (%): 2% and 4%
  Population Mitotic Cells (%): 29% and 27%
  Population Normal (%): 100%
  Population Pyknosed Nuclei (%): 16% and 20%
  Population Tubulin-Different-Phenotype (%): 38% and 35%
  Total Cell Count: 210 and 217
[2]; [9]
  Population Apoptotic (%): 90% and 66%
  Population Fragmented Nuclei (%): 28% and 36%
  Population Healthy Nuclei (%): 65% and 58%
  Population Hoechst High Intensity Objects (%): 1% and 0%
  Population Membrane Permeable-Phenotype (%): 0% and 4%
  Population Mitochondria Different-Phenotype (%): 34% and 30%
  Population Normal (%): 98% and 99%
  Population Pyknosed Nuclei (%): 6% and 4%
  Population Tubulin-Different-Phenotype (%): 92% and 91%
  Total Cell Count: 160 and 339
[3]; [4]
  Population Apoptotic (%): 50% and 43%
  Population Fragmented Nuclei (%): 5% and 1%
  Population Healthy Nuclei (%): 74% and 87%
  Population Hoechst High Intensity Objects (%): 0%
  Population Membrane Permeable-Phenotype (%): 7%
  Population Mitochondria Different-Phenotype (%): 7% and 18%
  Population Mitotic Cells (%): 50% and 56%
  Population Normal (%): 100% and 99%
  Population Pyknosed Nuclei (%): 19% and 11%
  Population Tubulin-Different-Phenotype (%): 31% and 29%
[3]; [5]
  Population Apoptotic (%): 68% and 67%
  Population Fragmented Nuclei (%): 24% and 19%
  Population Healthy Nuclei (%): 36% and 61%
  Population Hoechst High Intensity Objects (%): 0%
  Population Membrane Permeable-Phenotype (%): 53% and 34%
  Population Mitochondria Different-Phenotype (%): 73% and 64%
  Population Mitotic Cells (%): 31% and 32%
  Population Normal (%): 100%
  Population Pyknosed Nuclei (%): 39% and 19%
  Population Tubulin-Different-Phenotype (%): 93% and 76%
[3]; [6]
  Population Apoptotic (%): 60%
  Population Fragmented Nuclei (%): 1% and 0%
  Population Healthy Nuclei (%): 81% and 85%
  Population Hoechst High Intensity Objects (%): 0%
  Population Membrane Permeable-Phenotype (%): 4% and 5%
  Population Mitochondria Different-Phenotype (%): 0% and 22%
  Population Mitotic Cells (%): 40% and 39%
  Population Normal (%): 100%
  Population Pyknosed Nuclei (%): 16% and 13%
  Population Tubulin-Different-Phenotype (%): 20% and 30%
[3]; [7]
  Population Apoptotic (%): 100% and 80%
  Population Fragmented Nuclei (%): 28% and 21%
  Population Healthy Nuclei (%): 31% and 59%
  Population Hoechst High Intensity Objects (%): 0%
  Population Membrane Permeable-Phenotype (%): 63% and 43%
  Population Mitochondria Different-Phenotype (%): 36% and 55%
  Population Mitotic Cells (%): 0% and 19%
  Population Normal (%): 100%
  Population Pyknosed Nuclei (%): 40% and 19%
  Population Tubulin-Different-Phenotype (%): 90% and 81%
[3]; [8]
  Population Apoptotic (%): 76% and 78%
  Population Fragmented Nuclei (%): 6% and 1%
  Population Healthy Nuclei (%): 71% and 88%
  Population Hoechst High Intensity Objects (%): 0%
  Population Membrane Permeable-Phenotype (%): 7% and 2%
  Population Mitochondria Different-Phenotype (%): 3% and 10%
  Population Mitotic Cells (%): 23% and 21%
  Population Normal (%): 100%
  Population Pyknosed Nuclei (%): 21% and 9%
  Population Tubulin-Different-Phenotype (%): 19% and 34%
[3]; [9]
  Population Apoptotic (%): 100% and 91%
  Population Fragmented Nuclei (%): 24% and 21%
  Population Healthy Nuclei (%): 24% and 54%
  Population Hoechst High Intensity Objects (%): 0%
  Population Membrane Permeable-Phenotype (%): 100% and 72%
  Population Mitochondria Different-Phenotype (%): 75% and 46%
  Population Mitotic Cells (%): 0% and 8%
  Population Normal (%): 100%
  Population Pyknosed Nuclei (%): 51% and 23%
  Population Tubulin-Different-Phenotype (%): 100% and 86%
